The nature of test [1]: Inhibition of NADH oxidase from beef heart submitochondrial particles by spectrophotometry. Details: species or system Bos taurus. The essentials: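 Bovine heart inverted SMP, stored in 0.25 M sucrose/10 mM Tris-HCl pH 7.4 at −80 °C, diluted to 0.5 mg/mL and activated with 300 NADH. Assayed at 30 °C in 50 mM Hepes pH 7.5, 5 mM MgCl2, 30 μg protein. SMP pre-equilibrated with inhibitor 5 min, then 50 μM NADH added. Rates from the linear part of the trace at 340 nm. Ethanol ≤2%.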

Test [2] can be described thus: Inhibition of NADH-ubiquinone oxidoreductase from beef heart submitochondrial particles by spectrophotometry. Details: species or system Bos taurus. Put shortly: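 Bovine heart inverted SMP, activated with 300 NADH, 30 μg protein, 30 °C. 5 min inhibitor pre-equilibration, then 50 μM NADH added. Read at 340 nm. […] IC50 is the final concentration giving 50% inhibition; mean ± SD of three independent experiments.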

Test [3] is described as follows: Cytotoxicity against human CRL2366 cells by MTT assay. In kind it is functional, cell-based. Put shortly: (§1)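 MTT growth assay. MCF-7, A-549 and 3LL cells grown in RPMI-1640; CRL-2365 and CRL-2366 grown in DMEM. All media had 10% FBS, penicillin G (100 U/mL) and streptomycin (100 μg/mL).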
In general terms: Tetrazolium assays rely on reduction of a dye to a coloured formazan, in cell work by metabolically active cells.

A short description of test [4]: Cytotoxicity against human CRL2365 cells by MTT assay. In kind it is functional, cell-based. Put shortly: as §1
The subject of test [5] is MCF-10A. Kind of test: Cytotoxicity against human MCF10A cells by MTT assay. In kind it is functional, cell-based. The essentials: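 MTT growth assay on MCF-10A cells grown in Mammary Epithelial Growth Medium following the supplier protocol.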
Test [6] can be described thus: Cytotoxicity against mouse 3LL cells by MTT assay. In kind it is functional, cell-based. Put shortly:
as §1

For test [7], the system named is A549. The test is described as follows: Cytotoxicity against human A549 cells by MTT assay. In kind it is functional, cell-based. Put shortly:
as §1

A short description of test [8]: Inhibition of mitochondrial complex 1 in human MCF7 cells assessed as concentration required to obtain half maximal lactate production after 3 hrs by spectrophotometry. It counts as cell-based. Conditions: MCF7, 3 h. The essentials: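 MCF-7 cells seeded at 2 × 10^5 per well and grown 24 h to about 50% confluence, then rinsed. Compounds given in Krebs-Ringer buffer for 3 h, with buffer controls. Supernatant lactate measured by ΔOD at 363 nm (ε 9.1 mM−1 cm−1). IC50 is the dose giving 50% of maximal lactate production. Points are the mean ± SD of triplicates; experiments repeated at least three times.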

Test [9] concerns MCF7. Kind of test: Cytotoxicity against human MCF7 cells by MTT assay. In kind it is functional, cell-based. Put shortly: as §1

A word on the IC50: it is the point on the concentration scale where inhibition reaches its midpoint.

For the molecule `CCCCCCCCC(C)(O)CCc1[nH]c(=O)c(C)c(O)c1C` (racemic), the half-inhibitory concentration (IC50) turned out to be 4.29 µM in [1] and 1.25 µM in [2].

As to `CCCCCCCC[C@@](C)(O)CCc1oc(C)c(C)c(=O)c1C`, the IC50 was 0.0508 µM in test [1] and 0.145 µM in test [2].

Regarding `CCCCCCCC[C@](C)(O)CCc1oc(C)c(C)c(=O)c1C`, the figures for the 50% inhibitory concentration (IC50) in test [1] and in [2] were 0.0475 µM and 0.135 µM, respectively.

Regarding `COc1oc(CC(O)CCCCCOc2ccc(-c3ccccc3)cc2)c(C)c(=O)c1C` (stereo not given), the 50% inhibitory concentration (IC50) is 19.5 µM in test [3]; 12.4 µM in [4]; 9.2 µM in test [5]; 13.5 µM in test [6]; 17 µM in [7]; 0.0359 µM in [1]. Also, the IC50 in test [8] was 0.34 µM; in test [9], 17.4 µM; in test [2] it was 0.102 µM.

As to `CCCCCC[C@H]1C(=O)O[C@H](C)[C@H](NC(=O)c2cccc(NC=O)c2O)C(=O)O[C@@H](C)[C@@H]1OC(=O)CC(C)C` [ANTIMYCIN A], the IC50 in test [8] is under 0.15 µM.

Take `CCCCCCCCC(C)(O)CCc1oc(OC)c(C)c(=O)c1C` (racemic): the IC50 in [1] came out at 0.0526 µM; in test [8] it was 0.38 µM; in test [2], 0.151 µM.

Take `CCCCCCCCC(C)(O)CCc1oc(=O)c(C)c(O)c1C` (racemic): the IC50 in [3] was over 31 µM; in test [4], over 31 µM; in test [5], over 31 µM; in test [6], over 31 µM; in test [7], over 31 µM; in [1] it was 13.6 µM. For the same molecule, the IC50 in test [8] was 4.9 µM; in [9] it was over 31 µM; in test [2], 16.4 µM.

For `CCCCCCCC[C@@](C)(O)CCc1oc(OC)c(C)c(=O)c1C`, the half-inhibitory concentration (IC50) worked out at 2.7 µM in [3]; 3.3 µM in test [4]; 5.3 µM in test [5]; 0.39 µM in test [6]; 5.3 µM in test [7]; 0.0459 µM in test [1]. The concentration for half-maximal inhibition (IC50) in [8] amounted to 0.3 µM; in test [9], 3.3 µM; in [2] it was 0.133 µM.

In the case of `CCCCC(O)Cc1oc(OC)c(C)c(=O)c1C` (stereo not given), the 50% inhibitory concentration (IC50) in test [1] was over 20 µM; in test [8] it was over 20 µM; in [2], over 25 µM.

Regarding `CCCCCCCCC(C)(O)CCc1oc(C)c(C)c(=O)c1C` (racemic), the IC50 in test [3] was over 31 µM; in [4] it was over 31 µM; in test [5], over 31 µM; in test [6], over 31 µM; in [7] it was over 31 µM; in [1], 0.055 µM. Moreover, the results for the IC50 in test [8], in test [9] and in test [2] were 0.94 µM, over 31 µM and 0.18 µM, respectively.

For the molecule `COc1oc(CC(O)CCCCCOc2ccccc2)c(C)c(=O)c1C` (stereo not given), the figures for the IC50 in [1] and in [2] were 0.219 µM and 0.595 µM, respectively.

`CCCCCCCCCC(O)Cc1oc(OC)c(C)c(=O)c1C` (stereo not given): the IC50 in [3] is over 31 µM; in test [4], 29.9 µM; in [5], 9.9 µM; in [6], 22.2 µM; in [7], 20.7 µM; in test [1], 0.0649 µM. Besides, the IC50 turned out to be 0.9 µM in test [8], 23.2 µM in test [9] and 0.231 µM in test [2].

On to `COc1oc(CC(O)CCCCCCc2ccccc2)c(C)c(=O)c1C` (stereo not given), for which the half-maximal inhibitory concentration (IC50) in [3] was over 27 µM; in test [4] it was over 27 µM; in test [5], 15.1 µM; in test [6], 17.3 µM; in test [7] it was over 27 µM; in [1] it was 0.0725 µM. Further, the IC50 in test [8] was 0.88 µM; in test [9], over 27 µM; in test [2], 0.257 µM.

For the molecule `CCCCCCCC[C@](C)(O)CCc1oc(OC)c(C)c(=O)c1C`, the IC50 in [3] came out at 3.3 µM; in test [4], 2.4 µM; in [5], 5.6 µM; in test [6], 0.34 µM; in test [7], 4.1 µM; in test [1] it was 0.0432 µM. Further, the half-maximal inhibitory concentration (IC50) stood at 0.18 µM in test [8] and 0.126 µM in test [2].

On to `CCCCCCCC[C@@](C)(O)CCc1oc(=O)c(C)c(O)c1C`, for which the IC50 in [3] was over 31 µM; in test [4], over 31 µM; in test [5], over 31 µM; in [6], over 31 µM; in [7], over 31 µM; in test [1] it was 14.7 µM. For the same molecule, the results for the IC50 in test [8], in [9] and in test [2] were 8.6 µM, over 31 µM and 19 µM, respectively.

Take `CCCCCCCC[C@](C)(O)CCc1oc(=O)c(C)c(O)c1C`: the IC50 in test [3] was over 31 µM; in test [4] it was over 31 µM; in test [5] it was over 31 µM; in [6], over 31 µM; in test [7] it was over 31 µM; in test [1] it was 10.7 µM. For the same molecule, the figures for the IC50 in [8], in test [9] and in [2] were 16.6 µM, over 31 µM and 13.3 µM, respectively.
